Data as given in ChEMBL document CHEMBL4265912, “Design, synthesis and identification of novel substituted 2-amino thiazole analogues as potential anti-inflammatory agents targeting 5-lipoxygenase” (Eur J Med Chem, 2018).

T1: Polyunsaturated fatty acid 5-lipoxygenase (Homo sapiens, UniProt P09917)
T1 sequence (P09917 whole entry): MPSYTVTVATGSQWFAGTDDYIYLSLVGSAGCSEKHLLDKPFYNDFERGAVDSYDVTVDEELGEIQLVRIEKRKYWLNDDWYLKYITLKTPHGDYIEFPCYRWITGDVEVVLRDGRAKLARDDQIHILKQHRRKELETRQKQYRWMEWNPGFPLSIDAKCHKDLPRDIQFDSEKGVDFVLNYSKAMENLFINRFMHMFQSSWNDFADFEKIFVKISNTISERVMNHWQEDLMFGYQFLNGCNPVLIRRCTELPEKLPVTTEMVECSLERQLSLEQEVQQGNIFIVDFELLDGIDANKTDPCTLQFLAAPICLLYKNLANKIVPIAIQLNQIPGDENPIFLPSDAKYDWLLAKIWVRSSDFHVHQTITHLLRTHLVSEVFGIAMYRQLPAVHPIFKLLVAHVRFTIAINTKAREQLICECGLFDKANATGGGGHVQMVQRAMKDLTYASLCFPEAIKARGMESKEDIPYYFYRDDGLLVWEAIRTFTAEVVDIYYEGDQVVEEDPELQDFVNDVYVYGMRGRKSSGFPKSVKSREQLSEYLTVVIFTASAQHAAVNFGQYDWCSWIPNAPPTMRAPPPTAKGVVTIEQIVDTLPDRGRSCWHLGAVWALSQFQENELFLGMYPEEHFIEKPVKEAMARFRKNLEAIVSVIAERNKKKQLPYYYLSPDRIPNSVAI

T2: Polyunsaturated fatty acid 5-lipoxygenase (Homo sapiens) (UniProt P09917)
T2 sequence (whole entry): T1 sequence (P09917 whole entry)

B1: Polyunsaturated fatty acid 5-lipoxygenase (Homo sapiens), P09917 (protein)
chain: T1 sequence (P09917 whole entry)

Target: T1, Polyunsaturated fatty acid 5-lipoxygenase
Experiment: Inhibition of recombinant human 5-LOX expressed in Escherichia coli BL21 using arachidonic acid as substrate by UV-vis spectrophotometric method
How it was run: (§1)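 Partially purified human 5-LOX, expressed in E. coli BL21 (IPTG induction, ammonium sulfate precipitation, 100000 × g supernatant). Buffer: 25 mM HEPES pH 7.3, EDTA, 10 mM CaCl2, 4 mM ATP; compound in 2% DMSO added at 4 °C; started with 30 μM AA.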

Molecule | IC50
COc1ccc(-c2nc(N(c3ccccc3)c3ccccc3)sc2C(=O)c2ccccc2)cc1 | 900 nM
O=C(c1ccccc1)c1sc(N2CCOCC2)nc1-c1ccccc1 | 2300 nM
O=C(c1ccccc1)c1sc(N2CCCCC2)nc1-c1ccccc1 | 3100 nM
COc1ccc(C(=O)NC(=S)N2CCCCC2)cc1 | 3300 nM
O=C(NC(=S)N1CCN(c2ccccc2)CC1)c1ccccc1 | 1400 nM
O=C(NC(=S)N1CCCCC1)c1ccc(F)cc1 | 3800 nM

Compound: COc1ccc(-c2nc(N(c3ccccc3)c3ccccc3)sc2C(=O)c2ccccc2)cc1
Experiment: Competitive inhibition of recombinant human 5-LOX expressed in Escherichia coli BL21 assessed as Vmax for substrate at 5 uM using arachidonic acid as substrate by Lineweaver-Burk plot analysis (reference value: 0.39 +/- 0.02 nmol/min)

Molecule | Vmax
B1 | 0.38 nmol/min

System: not listed separately
Experiment: Antioxidant activity assessed as DPPH radical scavenging activity at 20 uM measured after 30 mins
Format: functional
How it was run: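 Test compound at 20 μM added to 0.1 mM DPPH in methanol, incubated 30 min at room temperature in dark; absorbance read at 517 nm; ascorbic acid reference; percent scavenging calculated; three repeats, mean ± SEM.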

Molecule | Activity
COc1ccc(C(=O)NC(=S)N(c2ccccc2)c2ccccc2)cc1 | 8.1%
O=C(c1ccccc1)c1sc(N2CCN(c3ccccc3)CC2)nc1-c1ccccc1 | -0.7%
O=C(NC(=S)N1CCN(c2ccccc2)CC1)c1ccc(F)cc1 | 6.3%
O=C(NC(=S)N(c1ccccc1)c1ccccc1)c1ccccc1 | 11.3%
O=C(NC(=S)N1CCCCC1)c1ccccc1 | 23.7%
COc1ccc(-c2nc(N(c3ccccc3)c3ccccc3)sc2C(=O)c2ccccc2)cc1 | 11.8%
O=C(c1ccccc1)c1sc(N2CCOCC2)nc1-c1ccccc1 | 9.5%
O=C(NC(=S)N1CCOCC1)c1ccc(F)cc1 | 9.1%
O=C(c1ccccc1)c1sc(N2CCCCC2)nc1-c1ccccc1 | 8.5%
COc1ccc(C(=O)NC(=S)N2CCOCC2)cc1 | 3.9%
COc1ccc(C(=O)NC(=S)N2CCN(c3ccccc3)CC2)cc1 | 3.7%
COc1ccc(-c2nc(N3CCN(c4ccccc4)CC3)sc2C(=O)c2ccccc2)cc1 | 7.8%
COc1ccc(C(=O)NC(=S)N2CCCCC2)cc1 | 21.8%
O=C(c1ccccc1)c1sc(N(c2ccccc2)c2ccccc2)nc1-c1ccccc1 | -4.7%
COc1ccc(C(=O)NC(=S)N(C)Cc2ccccc2)cc1 | 7.4%
CN(Cc1ccccc1)c1nc(-c2ccccc2)c(C(=O)c2ccccc2)s1 | 3.6%
CN(C(=S)NC(=O)c1ccccc1)c1ccccc1 | 13.2%

Molecule | Activity
O=C(NC(=S)N1CCN(c2ccccc2)CC1)c1ccccc1 | 24.1%
O=C(c1ccccc1)c1sc(N2CCCC2)nc1-c1ccccc1 | -2.9%
O=C(NC(=S)N1CCN(c2ccccc2)CC1)c1ccc([N+](=O)[O-])cc1 | 20.3%
COc1ccc(-c2nc(N3CCCCC3)sc2C(=O)c2ccccc2)cc1 | 9.6%
O=C(NC(=S)N1CCCCC1)c1ccc(F)cc1 | 5.9%
O=C1O[C@H]([C@@H](O)CO)C(O)=C1O | 84.1%
CC(c1cc2ccccc2s1)N(O)C(N)=O (configuration not stated) | 17.8%
CN(Cc1ccccc1)C(=S)NC(=O)c1ccccc1 | 18.4%
O=C(NC(=S)N1CCCC1)c1ccccc1 | 25.6%
CN(c1ccccc1)c1nc(-c2ccccc2)c(C(=O)c2ccccc2)s1 | 4.6%
O=C(c1ccccc1)c1sc(N2CCN(c3ccccc3)CC2)nc1-c1ccc([N+](=O)[O-])cc1 | 8.2%
O=C(c1ccccc1)c1sc(N(c2ccccc2)c2ccccc2)nc1-c1ccc([N+](=O)[O-])cc1 | -2.8%
O=C(NC(=S)N(c1ccccc1)c1ccccc1)c1ccc([N+](=O)[O-])cc1 | 4.7%
O=C(NC(=S)N1CCOCC1)c1ccccc1 | 19.1%
O=C(c1ccccc1)c1sc(N2CCOCC2)nc1-c1ccc(F)cc1 | -0.8%
COc1ccc(-c2nc(N(C)Cc3ccccc3)sc2C(=O)c2ccccc2)cc1 | -1.9%

Compound: O=C(NC(=S)N1CCN(c2ccccc2)CC1)c1ccccc1
Experiment: Mixed non-competitive inhibition of recombinant human 5-LOX expressed in Escherichia coli BL21 assessed as Vmax for substrate at 10 uM using arachidonic acid as substrate by Lineweaver-Burk plot analysis (reference value: 0.48 +/- 0.02 nmol/min)

Molecule | Vmax
B1 | 0.34 nmol/min

Compound: O=C(NC(=S)N1CCN(c2ccccc2)CC1)c1ccccc1
Experiment: Mixed non-competitive inhibition of recombinant human 5-LOX expressed in Escherichia coli BL21 assessed as Km for substrate at 5 uM using arachidonic acid as substrate by Lineweaver-Burk plot analysis (reference value: 0.7761 +/- 0.22 microM)

Molecule | Km
B1 | 0.79 µM

Compound: COc1ccc(-c2nc(N(c3ccccc3)c3ccccc3)sc2C(=O)c2ccccc2)cc1
Experiment: Competitive inhibition of recombinant human 5-LOX expressed in Escherichia coli BL21 assessed as Km for substrate at 10 uM using arachidonic acid as substrate by Lineweaver-Burk plot analysis (reference value: 0.42 +/- 0.15 microM)

Molecule | Km
B1 | 1.51 µM

Compound: COc1ccc(-c2nc(N(c3ccccc3)c3ccccc3)sc2C(=O)c2ccccc2)cc1
Experiment: Competitive inhibition of recombinant human 5-LOX expressed in Escherichia coli BL21 assessed as Vmax for substrate at 10 uM using arachidonic acid as substrate by Lineweaver-Burk plot analysis (reference value: 0.39 +/- 0.02 nmol/min)

Molecule | Vmax
B1 | 0.38 nmol/min

Compound: O=C(NC(=S)N1CCN(c2ccccc2)CC1)c1ccccc1
Experiment: Mixed non-competitive inhibition of recombinant human 5-LOX expressed in Escherichia coli BL21 assessed as Vmax for substrate at 5 uM using arachidonic acid as substrate by Lineweaver-Burk plot analysis (reference value: 0.48 +/- 0.02 nmol/min)

Molecule | Vmax
B1 | 0.4 nmol/min

Target: T2, Polyunsaturated fatty acid 5-lipoxygenase (Homo sapiens)
Experiment: Inhibition of recombinant human 5-LOX pseudoperoxidase activity expressed in Escherichia coli BL21 assessed as compound redox activity by measuring decrease in 13(S)-HpODE product formation at 10 uM by UV-vis spectrophotometric method
Set-up: scale not given: the % may be the effect or the level left
How it was run: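 Pseudoperoxidase: 10 μM inhibitor (1:1 to substrate) starts reaction in 50 mM potassium phosphate pH 7.4, 0.3 mM CaCl2, 0.1 mM EDTA, 200 μM ATP, 10 μM 13(S)-HPODE with 5-LOX; loss of hydroperoxide followed at 234 nm over 300 s, relative to control.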

Molecule | Activity
COc1ccc(-c2nc(N(c3ccccc3)c3ccccc3)sc2C(=O)c2ccccc2)cc1 | 29.4%
O=C(c1ccccc1)c1sc(N2CCOCC2)nc1-c1ccccc1 | 2.1%
O=C(c1ccccc1)c1sc(N2CCCCC2)nc1-c1ccccc1 | 0.6%
O=C(NC(=S)N1CCN(c2ccccc2)CC1)c1ccccc1 | -46.2%

Compound: COc1ccc(-c2nc(N(c3ccccc3)c3ccccc3)sc2C(=O)c2ccccc2)cc1
Experiment: Competitive inhibition of recombinant human 5-LOX expressed in Escherichia coli BL21 assessed as Km for substrate at 5 uM using arachidonic acid as substrate by Lineweaver-Burk plot analysis (reference value: 0.42 +/- 0.15 microM)

Molecule | Km
B1 | 0.99 µM

Compound: O=C(NC(=S)N1CCN(c2ccccc2)CC1)c1ccccc1
Experiment: Mixed non-competitive inhibition of recombinant human 5-LOX expressed in Escherichia coli BL21 assessed as Km for substrate at 10 uM using arachidonic acid as substrate by Lineweaver-Burk plot analysis (reference value: 0.7761 +/- 0.22 microM)

Molecule | Km
B1 | 0.767 µM

Target: T2, Polyunsaturated fatty acid 5-lipoxygenase (Homo sapiens)
Experiment: Inhibition of recombinant human 5-LOX expressed in Escherichia coli BL21 at 10 uM using arachidonic acid as substrate by UV-vis spectrophotometric method relative to control
How it was run: as §1, with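 “AA. 5-HPETE read at 236 nm. Single point at 10 μM; IC50 from inhibition-versus-concentration curves; three repeats.” for “AA.”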

Molecule | inhibition
COc1ccc(C(=O)NC(=S)N(c2ccccc2)c2ccccc2)cc1 | 19.2%
O=C(c1ccccc1)c1sc(N2CCN(c3ccccc3)CC2)nc1-c1ccccc1 | 38.3%
O=C(NC(=S)N1CCN(c2ccccc2)CC1)c1ccc(F)cc1 | 23.6%
O=C(NC(=S)N(c1ccccc1)c1ccccc1)c1ccccc1 | 73.3%
O=C(NC(=S)N1CCCCC1)c1ccccc1 | 56.8%
COc1ccc(-c2nc(N(c3ccccc3)c3ccccc3)sc2C(=O)c2ccccc2)cc1 | 92.8%
O=C(c1ccccc1)c1sc(N2CCOCC2)nc1-c1ccccc1 | 85.3%
O=C(NC(=S)N1CCOCC1)c1ccc(F)cc1 | 29.5%
O=C(c1ccccc1)c1sc(N2CCCCC2)nc1-c1ccccc1 | 85.2%
COc1ccc(C(=O)NC(=S)N2CCOCC2)cc1 | 68.3%
COc1ccc(C(=O)NC(=S)N2CCN(c3ccccc3)CC2)cc1 | 36.8%
COc1ccc(-c2nc(N3CCN(c4ccccc4)CC3)sc2C(=O)c2ccccc2)cc1 | 53.1%
COc1ccc(C(=O)NC(=S)N2CCCCC2)cc1 | 86%
O=C(c1ccccc1)c1sc(N(c2ccccc2)c2ccccc2)nc1-c1ccccc1 | 48.6%
COc1ccc(C(=O)NC(=S)N(C)Cc2ccccc2)cc1 | 26.5%
CN(Cc1ccccc1)c1nc(-c2ccccc2)c(C(=O)c2ccccc2)s1 | 53.1%

Molecule | inhibition
CN(C(=S)NC(=O)c1ccccc1)c1ccccc1 | 78.7%
O=C(NC(=S)N1CCN(c2ccccc2)CC1)c1ccccc1 | 91.3%
O=C(c1ccccc1)c1sc(N2CCCC2)nc1-c1ccccc1 | 75.3%
O=C(NC(=S)N1CCN(c2ccccc2)CC1)c1ccc([N+](=O)[O-])cc1 | 76.6%
COc1ccc(-c2nc(N3CCCCC3)sc2C(=O)c2ccccc2)cc1 | 62%
O=C(NC(=S)N1CCCCC1)c1ccc(F)cc1 | 80.7%
CN(Cc1ccccc1)C(=S)NC(=O)c1ccccc1 | 80.7%
O=C(NC(=S)N1CCCC1)c1ccccc1 | 24.5%
CN(c1ccccc1)c1nc(-c2ccccc2)c(C(=O)c2ccccc2)s1 | 67.8%
O=C(c1ccccc1)c1sc(N2CCN(c3ccccc3)CC2)nc1-c1ccc([N+](=O)[O-])cc1 | 67.8%
O=C(c1ccccc1)c1sc(N(c2ccccc2)c2ccccc2)nc1-c1ccc([N+](=O)[O-])cc1 | 79.6%
O=C(NC(=S)N(c1ccccc1)c1ccccc1)c1ccc([N+](=O)[O-])cc1 | 30.9%
O=C(NC(=S)N1CCOCC1)c1ccccc1 | 79.4%
O=C(c1ccccc1)c1sc(N2CCOCC2)nc1-c1ccc(F)cc1 | 50.2%
COc1ccc(-c2nc(N(C)Cc3ccccc3)sc2C(=O)c2ccccc2)cc1 | 17.7%
